The list is not random: actives were taken first. Their share in the collection is about 1.2%.
CAL PDZ FP-1 – inhibitors of human CAL PDZ peptide binding | Q9HD26 | purified CAL PDZ, TMR-peptide fluorescence polarization, 1 h | inhibition, % at 20 µM | 0.02% of 330,000 active;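 active = highest replicate inhibition of at least 40%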;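 note: plate controls were DMSO neutral control wells for no effect and unlabeled competitor peptide control wells for full effect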
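Assay system – tagged CAL PDZ protein CerCALP, purified · Timing – 1 h at RT · Compound – single point, 20 µM · Measured by – fluorescence polarization from S- and P-plane intensities, G-factor corrected · Evaluation – inhibition from polarization loss · Probe or stimulus – TMR reporter peptide T*-PRC34 · Buffer or medium – pH 7.4 phosphate-saline buffer, reducing agent, detergent, IgG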
ARNT-TACC3 inh – ARNT/TACC3 interaction disruption; Q9Y6A5; AlphaScreen His-ARNT PAS-B/GST-TACC3 binding, luminescence; TACC3 fragment carries E629A point mutation; 0.66% of 390,000 active; inhibition, % at 9.99 µM;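 active = mean inhibition of replicates at least 50% and at least half of replicates each reaching 50%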;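 note: 0% = complete ARNT plus TACC3 wells and 100% = ARNT alone without TACC3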
CAL PDZ FP-2 – CAL PDZ (human) peptide binding inhibition. Q9HD26. purified CAL PDZ, TMR-peptide fluorescence polarization, 1 h. inhibition, % at 24.9 µM. 0.92% of 300,000 active. AID 602252;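 active = mean inhibition of at least 30% with at least half of replicates also reaching 30%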;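 note: 0% = DMSO neutral control and 100% = excess unlabeled competitor peptide PRC23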
An asterisk follows results filed as active.

For CCCCn1c(N)c(N(CCOC)C(=O)c2cnc(C)cn2)c(=O)[nH]c1=O the results were CAL PDZ FP-1 -2, ARNT-TACC3 inh -1 and CAL PDZ FP-2 38*.
For O=C(Nc1ccccc1C(F)(F)F)c1cnccn1 the results were CAL PDZ FP-1 0 and ARNT-TACC3 inh -26.
Screening C[C@H]1CN([C@@H](C)CO)C(=O)c2cc(-c3ccc(F)cc3)cnc2O[C@@H]1CN(C)Cc1cncnc1 returned ARNT-TACC3 inh 1.
`CSc1ccccc1NC(=O)CN(C)CC(=O)Nc1ccc(S(=O)(=O)N2CCCC2)cc1` gave CAL PDZ FP-1 0, ARNT-TACC3 inh -6 and CAL PDZ FP-2 48*.
CN(C)C(=O)C[C@@H]1CC[C@@H]2[C@H](COc3ccc(NC(=O)C4CCOCC4)cc3C(=O)N2C)O1 was read as ARNT-TACC3 inh -10.
`Cc1ccccc1-c1ccc2c(c1)O[C@@H](CN(C)C(=O)c1ccccn1)[C@H](C)CN([C@@H](C)CO)S2(=O)=O` gave ARNT-TACC3 inh 12.
`c1ccc(-c2n[nH]c(-c3ccccn3)n2)cc1` gave CAL PDZ FP-1 -1 and ARNT-TACC3 inh 57*.
Cc1noc(C)c1S(=O)(=O)N(C)C[C@H]1Oc2ccc(NC(=O)C3CCCCC3)cc2CC(=O)N([C@@H](C)CO)C[C@@H]1C was read as ARNT-TACC3 inh -10.
For CC(C)NC(=O)Nc1ccc2c(c1)CC(=O)N([C@@H](C)CO)C[C@H](C)[C@@H](CN(C)S(=O)(=O)c1cccs1)O2 the results were ARNT-TACC3 inh -17.
Screening CC(=O)N1CCCCN2[C@H](CO)[C@H](c3ccc(-c4cccc(C(=O)N(C)C)c4)cc3)[C@@H]2C1 returned ARNT-TACC3 inh -5.
Screening O=C1c2cccnc2-c2ncccc21 returned CAL PDZ FP-1 -1, ARNT-TACC3 inh 29 and CAL PDZ FP-2 -4.
`CCc1ccc(CNC(=O)C2CCCN(c3nnc(C)c4c(C)n(-c5ccccc5)nc34)C2)cc1` (stereo not drawn) gave CAL PDZ FP-1 -2, ARNT-TACC3 inh 1 and CAL PDZ FP-2 64*.
Screening Cc1ccc(-c2ccc3c(c2)O[C@@H](CN(C)C(=O)CC2CC2)[C@@H](C)CN([C@H](C)CO)S3(=O)=O)cc1 returned ARNT-TACC3 inh 1.
`Cc1noc(C)c1S(=O)(=O)Nc1ccc2c(c1)C(=O)N([C@@H](C)CO)C[C@H](C)[C@@H](CN(C)S(=O)(=O)c1ccc(F)cc1)OCCCC[C@H](C)O2` gave ARNT-TACC3 inh 1.
Screening C/C(N)=C(/C#N)C(=O)COc1ncnc2ccccc12 returned CAL PDZ FP-1 0, ARNT-TACC3 inh -8 and CAL PDZ FP-2 -5.
For N#Cc1c(C#N)c(O)c2ccccc2c1O the results were CAL PDZ FP-1 1, ARNT-TACC3 inh 9 and CAL PDZ FP-2 3.
COc1ccccc1NC(=O)N1CCCCN2[C@@H](CO)[C@@H](c3ccc(-c4ccccc4)cc3)[C@@H]2C1 was read as ARNT-TACC3 inh 17.
Screening Cc1cc2oc(=O)cc(CN3CCOCC3)c2cc1C(C)C returned CAL PDZ FP-1 -1 and CAL PDZ FP-2 62*.
Screening CCCNC(=O)N1[C@H](C#N)[C@H](c2ccc(-c3cccc(OC)c3)cc2)[C@H]1CO returned ARNT-TACC3 inh 0.
CC(CCc1ccccn1)C(=O)c1ccccc1 (stereo not drawn) was read as CAL PDZ FP-1 -1, ARNT-TACC3 inh -2 and CAL PDZ FP-2 -3.
For CO[C@H]1CN(C)C(=O)c2cc(NS(=O)(=O)c3cn(C)cn3)ccc2OC[C@H](C)N(CC2CC2)C[C@@H]1C the results were ARNT-TACC3 inh -2.
`COCC(=O)N1C[C@@H](C)[C@@H](OC)CN(C)C(=O)c2cc(NC(=O)c3cc(C)on3)ccc2OC[C@H]1C` gave ARNT-TACC3 inh -4.
`Cc1nnc(N2CCCC(C(=O)NCc3cccc(F)c3)C2)c2nn(-c3ccccc3)c(C)c12` (stereo not drawn) gave CAL PDZ FP-1 -3, ARNT-TACC3 inh 2 and CAL PDZ FP-2 21.
Screening CCOc1cc2nc(-c3ccc(OC)c(OC)c3)nc(NCCCN3CCOCC3)c2cc1OC returned CAL PDZ FP-1 -7, ARNT-TACC3 inh 55* and CAL PDZ FP-2 -2.
Screening O=C(CSc1ncnc2ccccc12)NCCc1ccccc1 returned CAL PDZ FP-1 11, ARNT-TACC3 inh -2 and CAL PDZ FP-2 45*.
Screening CO[C@@H]1CN(C)C(=O)c2cc(NS(=O)(=O)c3ccccc3)ccc2OC[C@@H](C)N(Cc2cccnc2)C[C@@H]1C returned ARNT-TACC3 inh -9.
COc1cc(CNCc2ccccn2)ccc1OCC(=O)NC1CCCCC1 was read as CAL PDZ FP-1 -1, ARNT-TACC3 inh 47* and CAL PDZ FP-2 -1.

Source: PubChem
